For 9 compounds, IC50 and Ratio results are on record in ChEMBL document CHEMBL1131564, “Potent and selective ligands for the dopamine transporter (DAT): structure-activity relationship studies of novel 4-[2-(diphenylmethoxy)ethyl]-1-(3-phenylpropyl)piperidine analogues” (J Med Chem, 1998).

The target of experiment [1] is Sodium-dependent dopamine transporter (Rattus norvegicus, UniProt P23977). Nature of the experiment: Inhibitory activity against dopamine transporter (DAT) labeled with [3H]WIN-35428 in rat brain striatal membrane. The format is cell membranes.
For experiment [2], the target named is Sodium-dependent serotonin transporter (Rattus norvegicus, UniProt P31652). Nature of the experiment: Inhibitory activity against serotonin transporter (SERT) labeled with [3H]-citalopram in rat brain striatal membrane. It is filed as cell membranes.
Experiment [3] relates to Monoamine transporters; serotonin & dopamine. The experiment in a line: Ratio between the IC50 values of SERT and DAT. It is filed as protein assay. Summed up:
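Selectivity ratio: SERT IC50 ([3H]citalopram) divided by DAT IC50 ([3H]WIN 35,428). Both IC50s come from binding in male Sprague–Dawley rat striatal membranes under identical conditions, each by nonlinear curve fitting of at least five concentrations, three independent experiments in triplicate.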

Sequence of Sodium-dependent serotonin transporter (P31652 whole entry): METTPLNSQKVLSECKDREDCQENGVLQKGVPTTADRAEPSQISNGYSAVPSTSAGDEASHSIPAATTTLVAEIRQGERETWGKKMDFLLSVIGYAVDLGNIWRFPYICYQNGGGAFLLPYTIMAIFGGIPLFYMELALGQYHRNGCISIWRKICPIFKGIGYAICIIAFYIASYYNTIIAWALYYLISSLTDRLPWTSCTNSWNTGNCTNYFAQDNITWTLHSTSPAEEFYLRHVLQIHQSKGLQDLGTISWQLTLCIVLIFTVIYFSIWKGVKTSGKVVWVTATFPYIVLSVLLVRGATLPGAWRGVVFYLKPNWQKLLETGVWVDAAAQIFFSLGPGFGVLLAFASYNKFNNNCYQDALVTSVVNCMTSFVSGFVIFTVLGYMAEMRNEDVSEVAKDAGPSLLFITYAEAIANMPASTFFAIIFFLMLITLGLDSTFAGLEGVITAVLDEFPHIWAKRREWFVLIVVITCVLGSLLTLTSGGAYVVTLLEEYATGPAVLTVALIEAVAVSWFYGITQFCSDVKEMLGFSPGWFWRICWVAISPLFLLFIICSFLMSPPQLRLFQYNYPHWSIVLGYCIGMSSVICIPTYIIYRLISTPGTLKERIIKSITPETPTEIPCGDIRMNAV
Sequence of Sodium-dependent dopamine transporter (P23977 whole entry): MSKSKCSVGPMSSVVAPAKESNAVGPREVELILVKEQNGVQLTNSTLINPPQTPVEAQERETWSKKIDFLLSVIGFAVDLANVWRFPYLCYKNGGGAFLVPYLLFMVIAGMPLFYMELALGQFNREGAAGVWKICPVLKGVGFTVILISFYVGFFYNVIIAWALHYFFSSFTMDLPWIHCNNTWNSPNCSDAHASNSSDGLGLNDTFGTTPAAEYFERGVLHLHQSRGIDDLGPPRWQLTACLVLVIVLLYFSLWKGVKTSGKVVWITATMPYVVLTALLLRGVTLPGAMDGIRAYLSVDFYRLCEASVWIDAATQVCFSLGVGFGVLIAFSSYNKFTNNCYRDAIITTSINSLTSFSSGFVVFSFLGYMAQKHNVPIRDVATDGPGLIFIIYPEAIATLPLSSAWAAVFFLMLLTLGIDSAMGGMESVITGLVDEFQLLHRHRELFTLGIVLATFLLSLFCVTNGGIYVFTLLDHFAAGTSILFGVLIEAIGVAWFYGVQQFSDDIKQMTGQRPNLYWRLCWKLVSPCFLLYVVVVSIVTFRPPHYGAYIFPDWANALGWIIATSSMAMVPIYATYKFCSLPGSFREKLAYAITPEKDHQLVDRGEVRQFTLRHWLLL

In the case of `Fc1ccc(C(OCCC2CCN(CC=Cc3ccccc3)CC2)c2ccc(F)cc2)cc1`, the IC50 (commonly the concentration at which inhibition is half-maximal) in experiment [1] amounted to 41.4 nM; in experiment [2] it was 271 nM. For the same compound, in experiment [3], the Ratio came to 6.5.

Take `Fc1ccc(C=CCN2CCC(CCOC(c3ccc(F)cc3)c3ccc(F)cc3)CC2)cc1`: the figures for the IC50 in experiment [1] and in experiment [2] were 15.1 nM and 75.8 nM, respectively. Also, the Ratio in experiment [3] is 5.

On to `c1ccc(CCCN2CCC(CCOC(c3ccccc3)c3cccs3)CC2)cc1` (configuration not stated), for which the IC50 in experiment [1] amounted to 6 nM; in experiment [2] it was 180 nM. Besides, the Ratio in experiment [3] is 30.

As for `C(=Cc1cccs1)CN1CCC(CCOC(c2ccccc2)c2ccccc2)CC1`, the IC50 stood at 9.8 nM in experiment [1] and 291 nM in experiment [2]. The Ratio in experiment [3] was 29.6.

With `c1ccc(C(OCCC2CCN(CCCc3cccnc3)CC2)c2ccccc2)cc1`, the IC50 in experiment [1] amounted to 29.9 nM; in experiment [2] it was 194 nM. The Ratio in experiment [3] amounted to 6.5.

In the case of `Fc1ccc(C(OCCC2CCN(CCCc3ccccc3)CC2)c2cccs2)cc1` (configuration not stated), the IC50 in experiment [1] amounted to 11.7 nM; in experiment [2], 85.7 nM. Further, the Ratio in experiment [3] is 7.3.

With `Fc1ccc(CCCN2CCC(CCOC(c3ccccc3)c3ccccc3)CC2)cc1`, the IC50 was 6.6 nM in experiment [1] and 223 nM in experiment [2]. Moreover, the Ratio in experiment [3] stood at 33.8.

Consider `Fc1ccc(C=CCN2CCC(CCOC(c3ccccc3)c3ccccc3)CC2)cc1`, for which the IC50 in experiment [1] amounted to 10.8 nM; in experiment [2] it was 205 nM. Also, in experiment [3], the Ratio stood at 19.

Turning to `C(=Cc1ccccc1)CN1CCC(CCOC(c2ccccc2)c2ccccc2)CC1`, the IC50 in experiment [1] is 10.1 nM; in experiment [2], 232 nM. For the same compound, the Ratio in experiment [3] worked out at 22.9.
